The results in this text go back to ChEMBL document CHEMBL3102831 (Bioorg Med Chem Lett, 2014).

For assay [1], the system named is DNA. The experiment in a line: Binding affinity to calf thymus DNA at compound and GelRed ratio 1:1 to 9:1 by fluorescence emission spectra analysis. Type of assay: nucleic-acid assay. The conditions noted are these: Bos taurus. The method, boiled down: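 Competitive displacement assay. GelRed was pre-incubated with ct-DNA for 30 min at [GelRed]/[DNA] = 1:10, then titrated with compound. Emission was read around 590 nm with 350 nm excitation. Quenching constant Kq was obtained by linear Stern–Volmer fitting.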

Assay [2] deals with HCT-116. Briefly: Cell cycle arrest in human HCT116 cells assessed as accumulation at G2 phase at 3 uM after 48 hrs using propidium iodide staining by FACS analysis (reference value: 24.09%). Type of assay: functional. (Flow cytometry measures light scatter and fluorescence of single cells or particles in a stream.)
For a further assay, the system named is HUVEC. Briefly: Cytotoxicity against human HUVEC after 48 hrs by MTT assay. Type of assay: cell-based. Background: Tetrazolium assays rely on reduction of a dye to a coloured formazan, in cell work by metabolically active cells.
Assay [3] deals with HCT-116. The experiment in a line: Cell cycle arrest in human HCT116 cells assessed as accumulation at G1 phase at 5 uM after 48 hrs using propidium iodide staining by FACS analysis (reference value: 39.08%). Type of assay: functional.
The subject of the next assay is CNE. The experiment in a line: Cytotoxicity against human CNE cells after 48 hrs by MTT assay. Type of assay: functional, cell-based.
For assay [4], the system named is HCT-116. Briefly: Induction of apoptosis in human HCT116 cells assessed as necrotic cells at 5 uM after 24 hrs using annexin V-FITC/propidium iodide by flow cytometry (reference value: 2.8%). Type of assay: functional.
A short description of assay [5]: Cytotoxicity against human SPCA2 cells after 48 hrs by MTT assay. Type of assay: functional, cell-based. The conditions noted are these: SPCA2, 48 h.
For the next assay, the system named is HepG2. The experiment in a line: Cytotoxicity against human HepG2 cells after 48 hrs by MTT assay. As to conditions: HepG2, 48 h. Type of assay: functional, cell-based.
For assay [6], the system named is HCT-116. Briefly: Induction of apoptosis in human HCT116 cells assessed as viable cells at 3 uM after 24 hrs using annexin V-FITC/propidium iodide by flow cytometry (reference value: 90%). The conditions noted are these: HCT-116, 24 h, read-out: Activity. Type of assay: functional.
Assay [7] has as its system DNA. Briefly: Binding affinity to calf thymus DNA at 1.5 x 10^-5 M by circular dichroism analysis. Type of assay: nucleic-acid assay. The conditions noted are these: Bos taurus. The gist of the method: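 Circular dichroism spectra recorded on ct-DNA at 1.5 × 10^-4 M, alone and with compound at 1.5 × 10^-5 M. Spectra compared with and without compound.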
For orientation: Circular dichroism is the unequal absorption of left and right circularly polarised light.

Assay [8] concerns HCT-116. The experiment in a line: Cell cycle arrest in human HCT116 cells assessed as accumulation at S phase at 3 uM after 48 hrs using propidium iodide staining by FACS analysis (reference value: 36.84%). Type of assay: functional.
The test system of assay [9] is HCT-116. The experiment in a line: Induction of apoptosis in human HCT116 cells assessed as change in mitochondrial membrane potential at 3 to 5 uM after 24 hrs by JC-1 staining. Type of assay: functional, cell-based. The gist of the method: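 HCT116 cells were exposed for 24 h at 3 and 5 µM, with untreated 24 h controls, then stained with JC-1. Monomer and J-aggregates were excited at 514 and 585 nm. Emission was collected at 515–545 nm (green) and 570–600 nm (red), and cells were imaged by fluorescence microscopy.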

In assay [10] the test system is DNA. The experiment in a line: Binding affinity to F32T oligonucleotide DNA assessed as change in melting temperature by FRET assay.
The subject of assay [11] is HCT-116. The experiment in a line: Induction of apoptosis in human HCT116 cells assessed as late apoptotic cells at 5 uM after 24 hrs using annexin V-FITC/propidium iodide by flow cytometry (reference value: 3.3%). Type of assay: functional.
The subject of assay [12] is HCT-116. Briefly: Induction of apoptosis in human HCT116 cells assessed as necrotic cells at 3 uM after 24 hrs using annexin V-FITC/propidium iodide by flow cytometry (reference value: 2.8%). Type of assay: functional.
The subject of another assay is HeLa. Briefly: Cytotoxicity against human HeLa cells after 48 hrs by MTT assay. Type of assay: functional, cell-based.
Assay [13] has as its system HCT-116. The experiment in a line: Induction of apoptosis in human HCT116 cells assessed as apoptotic morphology at 3 to 5 uM after 24 hrs by Hoechst […] staining. Type of assay: functional, cell-based. The method, boiled down: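 HCT116 cells were treated with compound at 3 and 5 µM for 24 h, alongside 24 h untreated controls. Cells were stained with Hoechst 33258 and examined by fluorescence microscopy. Bright blue nuclei from chromatin condensation and karyopyknosis were scored as apoptotic, and uniform light blue nuclei as live.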

In assay [14] the test system is HCT-116. The experiment in a line: Induction of apoptosis in human HCT116 cells assessed as early apoptotic cells at 5 uM after 24 hrs using annexin V-FITC/propidium iodide by flow cytometry (reference value: 3.9%). Type of assay: functional.
In assay [15] the test system is HCT-116. Briefly: Cell cycle arrest in human HCT116 cells assessed as accumulation at S phase at 5 uM after 48 hrs using propidium iodide staining by FACS analysis (reference value: 36.84%). Type of assay: functional.
The test system of assay [16] is HCT-116. The experiment in a line: Induction of apoptosis in human HCT116 cells assessed as early apoptotic cells at 3 uM after 24 hrs using annexin V-FITC/propidium iodide by flow cytometry (reference value: 3.9%). Type of assay: functional.
In assay [17] the test system is HCT-116. The experiment in a line: Cell cycle arrest in human HCT116 cells assessed as accumulation at G2 phase at 5 uM after 48 hrs using propidium iodide staining by FACS analysis (reference value: 24.09%). Type of assay: functional.
Assay [18] has as its system HCT-116. Briefly: Induction of apoptosis in human HCT116 cells assessed as activation of caspase 3 and 8 after 24 hrs by RT-PCR analysis. Type of assay: functional, cell-based.
The subject of assay [19] is HCT-116. The experiment in a line: Cytotoxicity against human HCT116 cells after 48 hrs by MTT assay. As to conditions: HCT-116, 48 h. Type of assay: functional, cell-based.
Assay [20] has as its system HCT-116. The experiment in a line: Induction of apoptosis in human HCT116 cells assessed as late apoptotic cells at 3 uM after 24 hrs using annexin V-FITC/propidium iodide by flow cytometry (reference value: 3.3%). Type of assay: functional.
The subject of assay [21] is HCT-116. The experiment in a line: Cell cycle arrest in human HCT116 cells assessed as accumulation at G1 phase at 3 uM after 48 hrs using propidium iodide staining by FACS analysis (reference value: 39.08%). Type of assay: functional.
The subject of assay [22] is DNA. The experiment in a line: Binding affinity to calf thymus DNA at DNA and compound ratio 1:1 to 6:1 by UV-vis absorption spectra analysis. As to conditions: Bos taurus. Type of assay: nucleic-acid assay.
For assay [23], the system named is HCT-116. The experiment in a line: Induction of apoptosis in human HCT116 cells assessed as viable cells at 5 uM after 24 hrs using annexin V-FITC/propidium iodide by flow cytometry (reference value: 90%). Type of assay: functional. As to conditions: HCT-116, 24 h, read-out: Activity.
In assay [24] the test system is HCT-116. Briefly: Cytotoxicity against human HCT116 cells. Type of assay: functional, cell-based.
The nature of assay [25]: Cytotoxicity against human COLO320DM cells. Type of assay: functional, cell-based. The conditions noted are these: COLO 320DM.

Calls of active or inactive are those of the source. No cut-off for these calls is given here.

What is called IC50 is the concentration at which inhibition is half-maximal. The term ΔTm denotes the change in melting temperature against a reference sample. Take `CCOP(=O)(OCC)C(NC(=O)c1cc(O)c2c(c1)C(=O)c1cccc(O)c1C2=O)c1cccc(OC)c1` (stereo unspecified): the Kq with DNA [1] stood at 1660. Also, the Activity worked out at 20.09% in the assay on HCT-116 [2]; 49.67% in the assay with HCT-116 [3]; 2.6% in the assay with HCT-116 [4]; 34.66% with HCT-116 [8]; 6.5% in the assay with HCT-116 [11]; 4% in the assay with HCT-116 [12]. In addition, the Activity in the assay with HCT-116 [14] was 33.5%; in the assay with HCT-116 [15], 32.44%; in the assay on HCT-116 [16], 32.5%; in the assay with HCT-116 [17] it was 17.9%; in the assay on HCT-116 [18], “Dose-dependent effect”; in the assay with HCT-116 [20], 10.5%. In addition, the Activity in the assay with HCT-116 [21] was 45.26%. For the same compound, the IC50 in the assay on HUVEC was over 100 µM; in the assay on CNE, 24.1 µM; in [5] it was 28.3 µM; in the assay with HepG2, 22.1 µM; with HeLa it was 19.3 µM; in the assay on HCT-116 [19], 5.32 µM. Further, in the assay on HCT-116 [6], the viability at 3 µM was found to be 53%. In addition, the result in the assay with DNA [7], with HCT-116 [9] and with HCT-116 [13] was Active. Also, the ΔTm in the assay with DNA [10] worked out at 3.1 °C. For the same compound, the Kb in the assay with DNA [22] was found to be 1.03 ×10⁴ /M. Besides, the viability at 5 µM in the assay with HCT-116 [23] was found to be 57.5%.
As for `O=C(O)c1cc(O)c2c(c1)C(=O)c1cccc(O)c1C2=O` [RHEIN], the IC50 in the assay with HUVEC stood at 89.7 µM; in the assay with HCT-116 [24] it was 135 µM; in assay [25], 62.5 µM. For the same compound, the ΔTm with DNA [10] was found to be 2 °C.
